Our source for the MIC80 values is ChEMBL document CHEMBL1147868, “Synthesis of novel triazole derivatives as inhibitors of cytochrome P450 14alpha-demethylase (CYP51)” (2007).

In brackets after ≈: the same amount, converted by molar mass.

Common to all, as to assay type: functional
One assay has as its system Candida parapsilosis. Nature of the assay: Antifungal activity against Candida parapsilosis ATCC 0306392 after 7 days by micro-broth dilution method. The settings on record: Lodderomyces parapsilosis, ATCC 0306392, 168 h. The procedure, abridged:
(§1)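 Micro-broth dilution followed NCCLS methods, using an ATCC standard quality-control strain for C. parapsilosis and a clinical isolate for C. tropicalis. Compounds were dissolved in DMSO, serially diluted in growth medium and incubated at 35 C. MIC80 was the first well with about 80% growth reduction compared with the drug-free well.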

The next assay concerns Candida tropicalis. Nature of the assay: Antifungal activity against Candida tropicalis after 7 days by micro-broth dilution method. Conditions: 168 h. The procedure, abridged:
as §1
(Dilution methods test growth across graded concentrations, often in twofold steps.)

The test system of another assay is Fonsecaea compacta. Nature of the assay: Antifungal activity against Fonsecaea compacta after 7 days by micro-broth dilution method. Conditions: 168 h. The procedure, abridged:
(§2)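 Clinical isolates supplied by a hospital were tested by NCCLS broth microdilution. Compounds were dissolved in DMSO, serially diluted in growth medium, inoculated and incubated at 35 C. Growth was read at 7 days for filamentous fungi. MIC80 was taken as the first well with about 80% less growth than the drug-free well.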

For another assay, the system named is Trichophyton rubrum. Description: Antifungal activity against Trichophyton rubrum after 7 days by microbroth dilution method. The settings on record: 168 h. The procedure, abridged: as §2
The next assay concerns Candida albicans. Description: Antifungal activity against Candida albicans ATCC Y0109 after 24 hrs by micro-broth dilution method. In a few lines:
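An ATCC standard quality-control strain was included in each run of an NCCLS micro-broth dilution assay. Compounds were dissolved in DMSO, serially diluted in growth medium and incubated at 35 C. Reading was at 24 h, and MIC80 was the first well showing roughly 80% growth reduction versus the drug-free control.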

The test system of the next assay is Microsporum. Nature of the assay: Antifungal activity against Microsporum gypseum after 7 days by micro-broth dilution method. The settings on record: 168 h. The procedure, abridged: as §2
Another assay concerns Aspergillus fumigatus. Nature of the assay: Antifungal activity against Aspergillus fumigatus after 7 days by micro-broth dilution method. Conditions: 168 h. In a few lines: as §2
The test system of a further assay is Cryptococcus neoformans. Description: Antifungal activity against Cryptococcus neoformans ATCC BLS108 after 72 hrs by micro-broth dilution method. In a few lines: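 This ATCC standard quality-control strain was tested in every assay by NCCLS microdilution. Test agents were dissolved in DMSO and serially diluted in growth medium. Cultures were incubated at 35 C and read at 72 h. MIC80 was the first well with approximately 80% reduced growth relative to the drug-free well.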

Turning to `COc1ccc(C(=O)Nc2ccc(N3CCN(CC(O)(Cn4cncn4)c4ccc(F)cc4F)CC3)c(F)c2)cc1OC` (stereo not drawn), the MIC80 in the assay with Candida parapsilosis turned out to be 0.0625 µg/mL (≈ 0.105 µM); against Candida tropicalis, 0.0039 µg/mL (≈ 0.00654 µM); against Fonsecaea compacta it was 0.25 µg/mL (≈ 0.419 µM); with Trichophyton rubrum, 0.25 µg/mL (≈ 0.419 µM); with Candida albicans, 0.0625 µg/mL (≈ 0.105 µM); against Microsporum, 0.25 µg/mL (≈ 0.419 µM). For the same compound, the figures for the MIC80 in the assay on Aspergillus fumigatus and against Cryptococcus neoformans were 1 µg/mL (≈ 1.68 µM) and 0.25 µg/mL (≈ 0.419 µM), respectively.
As to `CCCc1ccc(C(=O)Nc2ccc(N3CCN(CC(O)(Cn4cncn4)c4ccc(F)cc4F)CC3)c(F)c2)cc1` (stereo not drawn), the MIC80 against Candida parapsilosis turned out to be 0.0625 µg/mL (≈ 0.108 µM); in the assay on Candida tropicalis, 1 µg/mL (≈ 1.73 µM); against Fonsecaea compacta, 0.25 µg/mL (≈ 0.432 µM); against Trichophyton rubrum, 0.25 µg/mL (≈ 0.432 µM); in the assay on Candida albicans it was 1 µg/mL (≈ 1.73 µM); against Microsporum, 0.25 µg/mL (≈ 0.432 µM). Also, the MIC80 was 4 µg/mL (≈ 6.91 µM) in the assay with Aspergillus fumigatus and 1 µg/mL (≈ 1.73 µM) in the assay on Cryptococcus neoformans.
Regarding `CC(C)c1ccc(C(=O)Nc2ccc(N3CCN(CC(O)(Cn4cncn4)c4ccc(F)cc4F)CC3)c(F)c2)cc1` (stereo not drawn), the MIC80 in the assay on Candida parapsilosis stood at 0.25 µg/mL (≈ 0.432 µM); in the assay with Candida tropicalis, 0.25 µg/mL (≈ 0.432 µM); against Fonsecaea compacta it was 0.25 µg/mL (≈ 0.432 µM); against Trichophyton rubrum, 0.25 µg/mL (≈ 0.432 µM); against Candida albicans, 1 µg/mL (≈ 1.73 µM); with Microsporum, 0.25 µg/mL (≈ 0.432 µM). In addition, the figures for the MIC80 in the assay on Aspergillus fumigatus and in the assay with Cryptococcus neoformans were 4 µg/mL (≈ 6.91 µM) and 0.0625 µg/mL (≈ 0.108 µM), respectively.
As for `O=[N+]([O-])c1ccc(N2CCN(CC(O)(Cn3cncn3)c3ccc(F)cc3F)CC2)c(F)c1` (stereo not drawn), the MIC80 amounted to 0.0039 µg/mL (≈ 0.00843 µM) in the assay with Candida parapsilosis; 0.0152 µg/mL (≈ 0.0329 µM) against Candida tropicalis; 0.0625 µg/mL (≈ 0.135 µM) in the assay with Fonsecaea compacta; 0.0152 µg/mL (≈ 0.0329 µM) in the assay with Trichophyton rubrum; 0.0152 µg/mL (≈ 0.0329 µM) in the assay on Candida albicans; 0.0152 µg/mL (≈ 0.0329 µM) in the assay with Microsporum. Moreover, the figures for the MIC80 in the assay with Aspergillus fumigatus and against Cryptococcus neoformans were 1 µg/mL (≈ 2.16 µM) and 0.0152 µg/mL (≈ 0.0329 µM), respectively.
For the compound `CCCCc1ccc(C(=O)Nc2ccc(N3CCN(CC(O)(Cn4cncn4)c4ccc(F)cc4F)CC3)c(F)c2)cc1` (stereo not drawn), the MIC80 in the assay with Candida parapsilosis was 1 µg/mL (≈ 1.69 µM); against Candida tropicalis, 1 µg/mL (≈ 1.69 µM); in the assay with Fonsecaea compacta, 0.0625 µg/mL (≈ 0.105 µM); in the assay with Trichophyton rubrum, 1 µg/mL (≈ 1.69 µM); in the assay with Candida albicans, 1 µg/mL (≈ 1.69 µM); against Microsporum it was 0.0625 µg/mL (≈ 0.105 µM). Moreover, the results for the MIC80 in the assay on Aspergillus fumigatus and with Cryptococcus neoformans were 16 µg/mL (≈ 27 µM) and 1 µg/mL (≈ 1.69 µM), respectively.
As for `O=C(Nc1ccc(N2CCN(CC(O)(Cn3cncn3)c3ccc(F)cc3F)CC2)c(F)c1)c1cccc(Br)c1` (stereo not drawn), the MIC80 is 0.0625 µg/mL (≈ 0.102 µM) in the assay with Candida parapsilosis; 0.0625 µg/mL (≈ 0.102 µM) in the assay on Candida tropicalis; 0.25 µg/mL (≈ 0.406 µM) in the assay on Fonsecaea compacta; 0.0625 µg/mL (≈ 0.102 µM) against Trichophyton rubrum; 0.0625 µg/mL (≈ 0.102 µM) against Candida albicans; 0.25 µg/mL (≈ 0.406 µM) in the assay on Microsporum. In addition, the MIC80 with Aspergillus fumigatus is 4 µg/mL (≈ 6.5 µM); in the assay on Cryptococcus neoformans, 0.25 µg/mL (≈ 0.406 µM).
Turning to `Cc1ccccc1C(=O)Nc1ccc(N2CCN(CC(O)(Cn3cncn3)c3ccc(F)cc3F)CC2)c(F)c1` (stereo not drawn), the MIC80 stood at 0.0152 µg/mL (≈ 0.0276 µM) against Candida parapsilosis; 0.0152 µg/mL (≈ 0.0276 µM) against Candida tropicalis; 0.25 µg/mL (≈ 0.454 µM) against Fonsecaea compacta; 0.0625 µg/mL (≈ 0.114 µM) with Trichophyton rubrum; 0.0625 µg/mL (≈ 0.114 µM) against Candida albicans; 0.0152 µg/mL (≈ 0.0276 µM) against Microsporum. The MIC80 is 1 µg/mL (≈ 1.82 µM) in the assay with Aspergillus fumigatus and 0.0625 µg/mL (≈ 0.114 µM) in the assay with Cryptococcus neoformans.
Consider `Cc1cccc(C(=O)Nc2ccc(N3CCN(CC(O)(Cn4cncn4)c4ccc(F)cc4F)CC3)c(F)c2)c1` (stereo not drawn), for which the MIC80 came out at 0.0152 µg/mL (≈ 0.0276 µM) against Candida parapsilosis; 0.0152 µg/mL (≈ 0.0276 µM) in the assay with Candida tropicalis; 0.25 µg/mL (≈ 0.454 µM) in the assay on Fonsecaea compacta; 0.0625 µg/mL (≈ 0.114 µM) against Trichophyton rubrum; 0.0625 µg/mL (≈ 0.114 µM) against Candida albicans; 0.0152 µg/mL (≈ 0.0276 µM) with Microsporum. Also, the MIC80 came to 1 µg/mL (≈ 1.82 µM) in the assay with Aspergillus fumigatus and 0.0625 µg/mL (≈ 0.114 µM) against Cryptococcus neoformans.
Regarding `Cc1ccc(C(=O)Nc2ccc(N3CCN(CC(O)(Cn4cncn4)c4ccc(F)cc4F)CC3)c(F)c2)cc1` (stereo not drawn), the MIC80 was 0.0152 µg/mL (≈ 0.0276 µM) in the assay with Candida parapsilosis; 0.0152 µg/mL (≈ 0.0276 µM) against Candida tropicalis; 0.0625 µg/mL (≈ 0.114 µM) against Fonsecaea compacta; 0.0625 µg/mL (≈ 0.114 µM) against Trichophyton rubrum; 0.0625 µg/mL (≈ 0.114 µM) in the assay on Candida albicans; 1 µg/mL (≈ 1.82 µM) in the assay with Microsporum. Further, the MIC80 against Aspergillus fumigatus worked out at 1 µg/mL (≈ 1.82 µM); against Cryptococcus neoformans it was 0.0625 µg/mL (≈ 0.114 µM).
`Cc1ccc(C(=O)Nc2ccc(N3CCN(CC(O)(Cn4cncn4)c4ccc(F)cc4F)CC3)c(F)c2)c(C)c1` (stereo not drawn): the MIC80 in the assay with Candida parapsilosis stood at 0.25 µg/mL (≈ 0.443 µM); against Candida tropicalis it was 0.0625 µg/mL (≈ 0.111 µM); against Fonsecaea compacta, 0.25 µg/mL (≈ 0.443 µM); against Trichophyton rubrum, 0.0625 µg/mL (≈ 0.111 µM); against Candida albicans, 0.25 µg/mL (≈ 0.443 µM); against Microsporum it was 0.0152 µg/mL (≈ 0.0269 µM). Further, the MIC80 was found to be 1 µg/mL (≈ 1.77 µM) with Aspergillus fumigatus and 0.0625 µg/mL (≈ 0.111 µM) in the assay on Cryptococcus neoformans.
Consider `COc1ccc(C(=O)Nc2ccc(N3CCN(CC(O)(Cn4cncn4)c4ccc(F)cc4F)CC3)c(F)c2)cc1` (stereo not drawn), for which the MIC80 was 0.0152 µg/mL (≈ 0.0268 µM) against Candida parapsilosis; 0.0152 µg/mL (≈ 0.0268 µM) in the assay with Candida tropicalis; 0.25 µg/mL (≈ 0.441 µM) against Fonsecaea compacta; 0.25 µg/mL (≈ 0.441 µM) against Trichophyton rubrum; 0.0152 µg/mL (≈ 0.0268 µM) against Candida albicans; 0.25 µg/mL (≈ 0.441 µM) against Microsporum. The MIC80 against Aspergillus fumigatus stood at 0.25 µg/mL (≈ 0.441 µM); in the assay with Cryptococcus neoformans, 0.0625 µg/mL (≈ 0.11 µM).

Usually MIC80 stands for an inhibitory concentration at the 80% level, which refers to growth in some studies and to a panel of isolates in others. High values mean lower susceptibility, low ones higher susceptibility.
